# Source: PubChem BioAssay AID1046 (PCMD, 2008)
# About 560 (0.25%) of roughly 220,000 compounds were called active. This is one part of a sample in which actives are shown more often than they occur. Unmarked numbers belong to inactive results.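 How the source made its calls: active means inhibition at or above 40%; inactive means inhibition below 40%.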
# Target: Prothrombin (Homo sapiens) (UniProt P00734)
# Assay: blockers of thrombin peptide substrate cleavage – biochemical, 1536-well, fluorogenic AMC substrate, counter-screen for coagulation protease inhibitor project, primary screen (AID 1046);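 further: 0% = enzyme with no compound and 100% = wells without enzyme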
# Details: alpha-thrombin, Boc-VPR-AMC fluorogenic substrate cleavage; at 5 µM; active compounds read high
# How it was run: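 Material: Human alpha-thrombin protein | Buffer or medium: pH 7.5 Tris-saline with Tween 20 | Reagent: Boc-VPR-AMC substrate, 15 µM final | Schedule: Reaction at ambient temperature | Detection: AMC fluorescence at 355 nm excitation and 460 nm emission | Evaluation: Percent inhibition scaled between no-compound controls and no-enzyme blanks | Controls: no-compound enzyme wells and no-enzyme blanks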
row,Structure (SMILES),inhibition
1,CN(C)C(CNC(=O)c1cccc(C#N)c1)c1ccco1 (configuration not stated),-12.4%
2,COC(=O)c1onc(-c2c(OC)cc(OC)cc2OC)c1C(=O)OC,1.99%
3,Cn1nnc(NC(=O)CSc2ncn[nH]2)n1,-4.19%
4,CCc1nnc(NC(=O)CCC(=O)NCc2ccccc2OC)s1,2.56%
5,O=C(CSc1nc2ccccc2s1)Nc1ccc(C(=O)O)cc1,-1.16%
6,Cc1ccc(NC(=S)NCCN2CCOCC2)cc1,-1.01%
7,COc1cccc(NC(=O)C2CCCN2C(=O)OCc2ccccc2)c1 (configuration not stated),-12.3%
8,CCOC(=O)c1c(NC(=O)C(C)Sc2c[nH]c3ccccc23)sc2c1CCC2 (configuration not stated),1.33%
9,CCc1nnc(NC(=O)CCN(c2ccc(C)cc2)S(=O)(=O)c2ccccc2)s1,47.5% (active)
10,COc1ccccc1-c1noc(CSc2nc(C)cc(=O)[nH]2)n1,-11.8%
11,CC(C)Oc1ccc(CCC(=O)NNC(=S)NCc2ccccc2)cc1,5.08%
12,CCCC(O)(CCC)C(=O)NN(C(=O)CCl)c1cccc(C)c1,-0.4%
13,COc1ccc(OC)c(-n2c(-c3ccn[nH]3)n[nH]c2=S)c1,-4.83%
14,CCC(=O)NCc1cc(-c2nn(C)c(=O)c3ccccc23)ccc1OC,2.19%
15,O=C(O)C(F)(F)C(NCc1ccccc1)c1ccccc1 (configuration not stated),5.86%
16,CC(C)CC(CC(C)C)=NNC(=O)c1ccc(CSc2nncn2C)cc1,6.95%
17,N#Cc1c(C(F)(F)F)cc(-c2cccs2)nc1N1CCCCC1,-5.35%
18,CC(=O)NNC(=O)c1csc(Cc2c(Cl)sc3ccc(Cl)cc23)n1,-1.7%
19,Cc1nc(SCc2ccc(F)cc2)c([N+](=O)[O-])[nH]1,-2.86%
20,CC(C)(C)C1CCC(OC(=O)CCC(=O)Nc2ccccc2)CC1 (configuration not stated),-0.51%
21,O=C(CCCOc1ccc(Cl)cc1Cl)NNC(=O)C1CCC1,-6.08%
22,CSCC[C@H](NC(=O)NC1CCCC1)C(=O)O,-3.12%
23,OCCC#Cc1ccc(CN2CCN(Cc3ccsc3)C(CCO)C2)cc1 (configuration not stated),-1.75%
24,Cc1ccc(C)n1NC(=O)c1ccc([N+](=O)[O-])cc1,-0.02%
25,CC1CN(S(=O)(=O)c2ccc(C(=O)NN3CCN(C)CC3)cc2)CC(C)O1 (configuration not stated),-9.4%

row,Structure (SMILES),inhibition
1,CN(Cc1ccccn1)Cc1nc(-c2ccc(Cl)cc2)no1,57.7% (active)
2,COc1ccc(C(C)=O)cc1CSc1nc2nc(C)cc(C)n2n1,-1.59%
3,COc1ccccc1N1CCN(c2ccc([N+](=O)[O-])nc2)CC1,1.48%
4,O=C(c1cccc(S(=O)(=O)N2CCCC2)c1)N(Cc1ccco1)C1CCS(=O)(=O)C1 (configuration not stated),-1.64%
5,CC1COc2ccccc2N1S(=O)(=O)c1ccccc1 (configuration not stated),4.45%
6,CN(C(=O)c1c(Cl)cnn1C)C12CC3CC(CC(C3)C1)C2,-15.4%
7,c1ccc(CN=C2Nc3ccccc3CS2)nc1,-2.61%
8,ClC1(Cl)CC1CSc1ncn[nH]1 (configuration not stated),102% (active)
9,CCN(CC)C(=O)N(CC)Cc1ccccc1,-4.01%
10,O=C(Nc1ccccc1F)c1ccc(Cn2cc(Br)cn2)cc1,0.95%
11,O=S(=O)(c1cccc(C(F)(F)F)c1)N1CCN(c2cnccn2)CC1,2.6%
12,COc1ccc(-c2nn(C)c(=O)c3ccccc23)cc1CNC(=O)C1CCCCC1,70.8% (active)
13,CCCCNC(=O)CSc1nc2ccc(NC(=O)CSc3nnc(N)s3)cc2s1,-6.44%
14,O=C(c1cccc([N+](=O)[O-])c1)N1CCN(C(=O)c2ccco2)CC1,-2.02%
15,Nc1ccccc1Sc1cc(Cl)nnc1Cl,14.4%
16,Cc1nc(Cl)c2oc3ccccc3c2n1,104% (active)
17,O=C(c1[nH]ncc1-c1ccc(Cl)cc1)C1CO1 (configuration not stated),-4.22%
18,CC1(OC(=O)CCc2ccccc2)C(=O)C=C2C=C(c3ccc(C#N)cc3)N(CCc3ccccn3)C=C2C1=O (configuration not stated),-12.4%
19,CCCN(CCC)c1c([N+](=O)[O-])c(=O)oc2ccccc12,0.93%
20,COc1cc(NC(=O)c2ccc(CNc3c(N4CCCC4)c(=O)c3=O)cc2)cc(OC)c1OC,3.4%
21,Cc1cc(=O)[nH]c(S)c1C#N,-5%
22,CCN1CCN(c2nc(Nc3cc(OC)ccc3OC)nc(Nc3cc(OC)ccc3OC)n2)CC1,-2.15%
23,CCN1CC(CN(C)Cc2nc(-c3ccc(Cl)cc3)no2)CC1=O (configuration not stated),-8.96%
24,O=C(Nc1cc2c3c(c1)C1CCCC1CN3CC1CCCC21)c1ccc([N+](=O)[O-])cc1 (configuration not stated),101% (active)
25,O=C1/C(=C\c2cccnc2)CN(Cc2ccccc2)C/C1=C\c1cccnc1,10.5%

row,Structure (SMILES),inhibition
1,COc1ccccc1C(=O)n1nc(-c2ccccc2)nc1N,19.2%
2,COC(=O)c1ccc(-c2noc(CN(Cc3ccccn3)CC3CCCO3)n2)cc1 (configuration not stated),21.1%
3,OC1CSc2nc3ccccc3n2C1 (configuration not stated),0.85%
4,CCN(CC)CCC(c1ccc2c(c1)OCO2)c1c(OC)cc(OC)c2c(-c3ccccc3)cc(=O)oc12 (configuration not stated),-12.8%
5,Cc1cc(C)n2nc(C(=O)N(C)C(c3ccccc3)c3ccccc3)nc2n1,-10.8%
6,Cc1cccc(NC(=S)Nc2ccc(Br)cc2)c1,3.41%
7,COC(=O)C(NS(=O)(=O)c1ccc(F)cc1)c1ccccc1 (configuration not stated),5.5%
8,COc1ccc(C(=O)Nc2ccc(F)cc2F)cc1,-13.8%
9,C/C(=C/C(=O)N1CCN(C)CC1)C(=O)O,103% (active)
10,N/C(=N\OS(=O)(=O)c1cccc([N+](=O)[O-])c1)c1ccncc1,-6.25%
11,COc1ccccc1NC(=O)c1cc(Cl)nnc1Cl,-8.6%
12,Cc1ccc(S(=O)(=O)CC(=O)Nc2c(C)n(C)n(-c3ccccc3)c2=O)cc1,46.1% (active)
13,C=C(C)COc1ccc(-c2nc(N)ncc2-c2ccccc2OC)c(O)c1,-2.7%
14,CCCCNS(=O)(=O)c1ccc2nc(SCC(=O)Nc3cc(C)cc(C)c3)[nH]c2c1,-6.37%
15,Cc1nnc(SCC(=O)N2CCOCC2)[nH]c1=O,-2.64%
16,Cc1cc(CO)nn1-c1ccc([N+](=O)[O-])cc1,-4.29%
17,CC(C)Cc1ccc(C(C)C(=N)N)cc1 (configuration not stated),-0.2%
18,O=C(Nc1n[nH]c(C(F)(F)F)n1)c1cccs1,5%
19,COCCOC(=O)c1c(C)oc2cc(Br)c(OCC(N)=O)cc12,-6.6%
20,CCOC(=O)CSc1nc(C)cc2c1C(=O)OC2,-3.04%
21,O=C(Nc1ccc(F)cc1)c1cc2c(s1)CCCC2,-1.36%
22,O=c1[nH]n(-c2ccc([N+](=O)[O-])cc2)c(=O)c2ccccc12,-6.59%
23,O=C(CSc1ccc([N+](=O)[O-])cn1)Nc1ccc(N2CCOCC2)c(Cl)c1,-6.75%
24,CCCC(=O)n1nc(-c2ccccc2)nc1N,27.1%
25,CCN1CCN(CC(=O)c2cc(OC)c(OC)c(OC)c2)CC1,45.6% (active)

row,Structure (SMILES),inhibition
1,COc1ccc(-c2nn(C)c(=O)c3ccccc23)cc1NC(=O)COc1ccccc1,3.07%
2,CC(C)N1C(=O)N(c2ccccc2)C(C)(O)CC1(C)C (configuration not stated),-4.92%
3,O=C(CSc1nnnn1-c1ccc(O)cc1)c1ccc(F)cc1,-1.4%
4,O=C(Cn1c2[n+](c3ccc(C(F)(F)F)cc31)CCCCC2)Nc1c(F)cccc1F,-11.3%
5,CSc1c(SCc2ccccc2)cnn(Cc2ccccc2)c1=O,0.48%
6,CC(=O)OCCOCn1cnn2c(=O)c(Br)c(C)nc12,0.26%
7,CCOC(=O)N/N=C1\CC(C)S(=O)(=O)c2ccc(Cl)cc21 (configuration not stated),28.2%
8,COc1ccc(CNC(=O)CN(Cc2ccc(Cl)cc2)S(C)(=O)=O)cc1,-2.34%
9,COC(=O)c1nc(NC(=O)c2ccc(F)cc2)n[nH]1,94.8% (active)
10,O=C(c1ccc(N2CCOCC2)c([N+](=O)[O-])c1)N1CCN(S(=O)(=O)c2cccs2)CC1,-1.14%
11,O=C(CSc1nc2c(cnn2-c2ccc(F)cc2)c(=O)[nH]1)N1CCCCCC1,40.9% (active)
12,Cc1nc(SCC(=O)N2CCc3ccccc3C2)c2c(C)c(C)sc2n1,103% (active)
13,CC1(C)Cc2cccc(OCC(=O)N3CCN(c4ccc([N+](=O)[O-])cc4)CC3)c2O1,-1.43%
14,CC/C=C/C(=O)N1CC2(CC(c3cccc(NC(=O)CC)c3)=NO2)C[C@H]1C(N)=O (some centres not stated),-2.66%
15,Cc1ccc(S(=O)(=O)/N=C(\CN2CCOCC2)N2CCOCC2)cc1,-16.3%
16,CN(C)c1cc(-c2ccc(F)cc2)oc(=O)c1Cl,-0.75%
17,CCOC(=O)CSc1ccccn1,-0.12%
18,CCOc1cc(NC(=S)NCCCN(C)C)c(OCC)cc1NC(=O)C1CC1,-9.76%
19,S=c1[nH]nc(-c2ccncc2)n1/N=C/c1ccccc1Cl,-3.11%
20,CC1=C(C)CC(C(=O)NNC(=O)c2ccccc2O)C(C(=O)O)C1 (configuration not stated),-3.8%
21,O=C(CSc1cccc[n+]1[O-])c1ccc(Cl)cc1,-1.76%
22,COc1ccc(Cl)cc1CSc1ncn[nH]1,-8.18%
